Values joined by “and” are separate entries in the source; they are usually repeats but may differ in a detail not shown here. Identical values can stand only once.
Key:
[1] = test system: HEK-293T; test: Multiplex assay against HEK293T; type: toxicity, cell-based; settings: human, number of replicates 2
Procedure, shortened: (§1)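 Values for tubulin, mitochondrial-mass and membrane-permeability phenotypes are per cents of cells with healthy nuclei. These cells were identified by CellPathfinder machine-learning gating of live cells that had been stained at seeding with Hoechst33342, BioTracker Green Microtubule Cytoskeleton Dye, MitoTracker Red and Annexin V Alexa Fluor 680 and imaged on a CQ1 microscope at 37°C and 5% CO2 after compound addition. The gating first set Hoechst high-intensity objects apart from normal cells, then split normal cells into healthy, pyknosed or fragmented nuclei, and pyknosed cells into mitotic or apoptotic.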

[2] = test system: U2OS; test: Multiplex assay against U2OS; type: toxicity, cell-based; settings: human, number of replicates 2; procedure, shortened: as §1
[3] = 24 h, 1 µM, compound concentration 1 uM
[4] = 24 h, 10 µM, compound concentration 10 uM
[5] = 48 h, 1 µM, compound concentration 1 uM
[6] = 48 h, 10 µM, compound concentration 10 uM
[7] = 12 h, 1 µM, compound concentration 1 uM
[8] = 12 h, 10 µM, compound concentration 10 uM

## CCc1ncnc(N2CCN(C(C)=O)CC2)c1C#Cc1ccc(N)nc1.Cl.Cl
[1]; [3]
  Population Normal (%): 84% and 76%
  Population Pyknosed Nuclei (%): 12% and 14%
  Population Tubulin-Different-Phenotype (%): 68% and 67%
  Total Cell Count: 305 and 394
[1]; [4]
  Population Apoptotic (%): 72% and 60%
  Population Fragmented Nuclei (%): 3% and 6%
  Population Healthy Nuclei (%): 78% and 74%
  Population Hoechst High Intensity Objects (%): 14%
  Population Membrane Permeable-Phenotype (%): 2% and 1%
  Population Mitochondria Different-Phenotype (%): 57% and 64%
  Population Mitotic Cells (%): 27% and 39%
  Population Normal (%): 85%
  Population Pyknosed Nuclei (%): 18%
  Population Tubulin-Different-Phenotype (%): 79% and 82%
  Total Cell Count: 233 and 255
[1]; [5]
  Population Apoptotic (%): 71% and 74%
  Population Fragmented Nuclei (%): 14% and 9%
  Population Healthy Nuclei (%): 63% and 76%
  Population Hoechst High Intensity Objects (%): 20% and 31%
  Population Membrane Permeable-Phenotype (%): 1% and 3%
  Population Mitochondria Different-Phenotype (%): 37% and 25%
  Population Mitotic Cells (%): 28% and 25%
  Population Normal (%): 79% and 68%
  Population Pyknosed Nuclei (%): 21% and 14%
  Population Tubulin-Different-Phenotype (%): 72% and 67%
  Total Cell Count: 307 and 445
[1]; [6]
  Population Apoptotic (%): 65% and 57%
  Population Fragmented Nuclei (%): 7%
  Population Healthy Nuclei (%): 72% and 73%
  Population Hoechst High Intensity Objects (%): 23% and 14%
  Population Membrane Permeable-Phenotype (%): 0%
  Population Mitochondria Different-Phenotype (%): 46% and 63%
  Population Mitotic Cells (%): 34% and 42%
  Population Normal (%): 76% and 85%
  Population Pyknosed Nuclei (%): 20% and 19%
  Population Tubulin-Different-Phenotype (%): 80% and 73%
  Total Cell Count: 260 and 244
[2]; [7]
  Population Apoptotic (%): 100% and 70%
  Population Fragmented Nuclei (%): 19% and 10%
  Population Healthy Nuclei (%): 69% and 80%
  Population Hoechst High Intensity Objects (%): 0%
  Population Membrane Permeable-Phenotype (%): 0%
  Population Mitochondria Different-Phenotype (%): 0%
  Population Normal (%): 100%
  Population Pyknosed Nuclei (%): 11% and 9%
  Population Tubulin-Different-Phenotype (%): 55% and 90%
[2]; [8]
  Population Apoptotic (%): 50% and 55%
  Population Fragmented Nuclei (%): 18% and 10%
  Population Healthy Nuclei (%): 72%
  Population Hoechst High Intensity Objects (%): 0%
  Population Membrane Permeable-Phenotype (%): 4% and 3%
  Population Mitochondria Different-Phenotype (%): 2% and 4%
  Population Mitotic Cells (%): 50% and 44%
  Population Normal (%): 100% and 99%
  Population Pyknosed Nuclei (%): 9% and 17%
  Population Tubulin-Different-Phenotype (%): 87% and 58%
[2]; [3]
  Population Apoptotic (%): 55% and 56%
  Population Fragmented Nuclei (%): 9% and 7%
  Population Healthy Nuclei (%): 75% and 82%
  Population Hoechst High Intensity Objects (%): 0%
  Population Membrane Permeable-Phenotype (%): 2% and 0%
  Population Mitochondria Different-Phenotype (%): 2% and 0%
  Population Mitotic Cells (%): 44% and 43%
  Population Normal (%): 100% and 99%
  Population Pyknosed Nuclei (%): 14% and 10%
  Population Tubulin-Different-Phenotype (%): 72% and 90%
[2]; [4]
  Population Apoptotic (%): 40% and 73%
  Population Fragmented Nuclei (%): 16% and 12%
  Population Healthy Nuclei (%): 67% and 71%
  Population Hoechst High Intensity Objects (%): 0%
  Population Membrane Permeable-Phenotype (%): 4% and 2%
  Population Mitochondria Different-Phenotype (%): 2% and 5%
  Population Mitotic Cells (%): 60% and 26%
  Population Normal (%): 100% and 99%
  Population Pyknosed Nuclei (%): 16%
  Population Tubulin-Different-Phenotype (%): 88% and 60%
[2]; [5]
  Population Apoptotic (%): 77% and 69%
  Population Healthy Nuclei (%): 72% and 82%
  Population Hoechst High Intensity Objects (%): 0%
  Population Membrane Permeable-Phenotype (%): 0% and 2%
  Population Mitochondria Different-Phenotype (%): 0%
  Population Mitotic Cells (%): 22% and 30%
  Population Normal (%): 100%
  Population Pyknosed Nuclei (%): 12% and 13%
  Population Tubulin-Different-Phenotype (%): 75% and 93%
[2]; [6]
  Population Apoptotic (%): 70% and 84%
  Population Fragmented Nuclei (%): 16% and 6%
  Population Healthy Nuclei (%): 32% and 66%
  Population Hoechst High Intensity Objects (%): 0%
  Population Membrane Permeable-Phenotype (%): 5% and 4%
  Population Mitochondria Different-Phenotype (%): 5% and 8%
  Population Mitotic Cells (%): 30% and 15%
  Population Normal (%): 100%
  Population Pyknosed Nuclei (%): 50% and 27%
  Population Tubulin-Different-Phenotype (%): 89% and 72%

Source: ChEMBL document CHEMBL5303300, “EUbOPEN Chemogenomics Library - Multiplex” (2023)
